Measured values: ChEMBL document CHEMBL3045749, “Antifeedant and insecticide properties of a limonoid from Melia azedarach (Meliaceae) with potential use for pest management” (2003)
Active and inactive are the calls of the source. The calls are words filed in the database; no cut-off is given here.

Assays:
[1] = system: Epilachna; assay: Antifeedant activity against third-instar larval stage of Epilachna paenulata infested cucurbita maxima leaves assessed as decrease in food consumption at 0.25 to 4 ug/cm2 measured after 48 hr by no choice leaf disk assay relative to untreated control; format: functional, organism-based
Summary of the method: (§1)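 No-choice test: four third-instar E. paenulata larvae per Petri dish fed C. maxima leaves (renewed every 48 h) with known amounts of compound or solvent applied by syringe. Six replicates per treatment, plus unfed starved controls. Leaf consumption, body weight and mortality recorded every 24 h.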

[2] = system: Epilachna; assay: Antifeedant activity against third-instar larval stage of Epilachna paenulata infested cucurbita maxima leaves assessed as feeding reduction after 24 hr by leaf disk choice assay; format: functional
Summary of the method: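 Leaf-disk choice test: two C. maxima seedling cotyledons in a Petri dish under a glass disk with two 1 cm² holes. One third-instar larva placed equidistant from treated and solvent-control disks, fed 24 h. Area eaten estimated visually by quarters, always by the same operator. AI% = (1 − T/C) × 100; Wilcoxon signed paired rank test, α = 0.05.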

[3] = system: Epilachna; assay: Antifeedant activity against third-instar larval stage of Epilachna paenulata infested cucurbita maxima leaves assessed as decrease in food consumption at 0.25 to 4 ug/cm2 measured after 6 days by no choice leaf disk assay relative to untreated control; format: functional, organism-based; summary of the method: as §1
[4] = system: Epilachna; assay: Antifeedant activity against third-instar larval stage of Epilachna paenulata infested cucurbita maxima leaves assessed as decrease in food consumption at 0.25 to 4 ug/cm2 measured after 24 hr by no choice leaf disk assay relative to untreated control; format: functional, organism-based; summary of the method: as §1
[5] = system: Epilachna; assay: Antifeedant activity against third-instar larval stage of Epilachna paenulata infested cucurbita maxima leaves assessed as increase in larval mortality measured at 96 hr by no choice leaf disk assay; format: functional
Summary of the method: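 Same no-choice setup (four third-instar larvae per dish, treated C. maxima leaves renewed every 48 h, six replicates, mortality scored every 24 h). LD50 derived by probit analysis of mortality at 96 h.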

[6] = system: Epilachna; assay: Antifeedant activity against third-instar larval stage of Epilachna paenulata infested cucurbita maxima leaves assessed as larval mortality at 0.25 to 4 ug/cm2 measured after 24 hr by no choice leaf disk assay relative to untreated control; format: functional; summary of the method: as §1
[7] = system: Epilachna; assay: Antifeedant activity against third-instar larval stage of Epilachna paenulata infested cucurbita maxima leaves assessed as decrease in larval weight gain at 1 to 4 ug/cm2 measured after 96 hr by no choice leaf disk assay relative to untreated control; format: functional, organism-based; summary of the method: as §1
[8] = system: Epilachna; assay: Antifeedant activity against third-instar larval stage of Epilachna paenulata infested cucurbita maxima leaves assessed as decrease in larval weight gain at 0.25 to 4 ug/cm2 measured after 144 hr by no choice leaf disk assay relative to untreated control; format: functional, organism-based; summary of the method: as §1

C/C=C(\C)C(=O)O[C@H]1C[C@@H](OC(C)=O)[C@@]2(C(=O)OC)CO[C@H]3[C@@H](O)[C@@](C)([C@]45O[C@@]4(C)[C@@H]4C[C@H]5O[C@@H]5OC=C[C@@]54O)[C@H]4[C@]1(CO[C@]4(O)C(=O)OC)[C@@H]32 [AZADIRACHTIN A]
Activity [1]: Active | ED50 [2]: 0.72 microg/cm2 | Activity [3]: Active | Activity [4]: inactive | LD50 [5]: 1.24 microg/cm2

CC(=O)O[C@@H]1C[C@H](O)[C@@]23COC(O)[C@]1(C)[C@@H]2C[C@@H](O)[C@]1(C)[C@@H]3[C@H](O)C(=O)[C@@]2(C)[C@H](c3ccoc3)C[C@H]3O[C@@]312 (stereo partly drawn) [MELIARTENIN]
mortality [6]: 20% | Activity [7]: Active | ED50 [2]: 0.8 microg/cm2 | Activity [3]: Active | Activity [4]: Active | LD50 [5]: 0.76 microg/cm2 | Activity [8]: Active

CC(=O)O[C@@H]1C[C@H](O)[C@@]23CO[C@@H](O)[C@]1(C)[C@@H]2C[C@@H](O)[C@]1(C)[C@@H]3C(=O)[C@H](OC(C)=O)[C@@]2(C)[C@H](c3ccoc3)C[C@H]3O[C@]321 [TOOSENDANIN]
ED50 [2]: 3.69 microg/cm2
